Calls of active or inactive are those of the source. No cut-off for these calls is given here.
How the values were obtained:
[1] = Cytotoxicity against human MRC5 cells after 3 days by resazurin-based fluorescence analysis; type: cell-based
Hepatitis C virus [2] = assay: Antiviral activity against Hepatitis C virus genotype 2b infected in human HuH7 by transient replicon assay; type: functional, organism-based, Hepacivirus hominis; conditions: Huh-7
Outline: (§1)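 Transient replicon assay using chimeric replicons whose NS5B region is derived from patient isolates of the stated genotype.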

Homo sapiens [3] = assay: Drug metabolism in human assessed as CYP3A4-induced 4-beta-hydroxycholesterol level at 300 to 1250 mg, po bid for 5 days followed by morning dose on day 6; type: ADME, organism-based; conditions: in vivo, 120 h
Outline: (§2)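 Healthy volunteers given oral b.i.d. doses of 300, 1000 or 1250 mg for 5 days plus a morning dose on day 6, in hydroxypropyl-β-cyclodextrin vehicle; adverse events, laboratory parameters, vital signs, food consumption, appetite, ECG and plasma 4-β-hydroxycholesterol (CYP3A4 induction marker) monitored.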

Hepatitis C virus [4] = assay: Antiviral activity against Hepatitis C virus harboring […] R155K mutant infected in human HuH7 by luciferase reporter gene assay; type: functional, organism-based; conditions: Hepacivirus hominis; Huh-7
[5] = Cytotoxicity against human HepG2 cells after 3 days by resazurin-based fluorescence analysis; type: cell-based
Plasma = assay: Fraction unbound in human plasma; type: ADME, cell-free
Hepatitis C virus [6] = assay: Antiviral activity against Hepatitis C virus genotype 1a infected in human assessed as reduction in plasma HCV RNA level administered for 10 days measured on day 11; type: functional, organism-based; conditions: Hepacivirus hominis, subtype 1a
Outline: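 HCV genotype 1a- and 1b-infected patients received oral 1000 mg b.i.d. together with an NS3/4A protease inhibitor at 150 mg q.d. for 10 days. The read-out was the median decrease in plasma HCV RNA (log10 IU/mL) at day 11.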

Hepatitis C virus [7] = assay: Antiviral activity against Hepatitis C virus genotype 1b harboring NS5B NNI-1 site P495L mutant infected in human HuH7 by luciferase reporter gene assay relative to wild-type HCV genotype 1b; type: functional, Hepacivirus hominis, Huh-7
Hepatitis C virus [8] = assay: Antiviral activity against Hepatitis C virus genotype 1b infected in human assessed as log10 reduction in HCV RNA level at 500 mg, po bid for 5 days followed by morning dose on day 6 relative to control; type: functional, Hepacivirus hominis
Outline: (§3)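 Oral b.i.d. dosing of HCV genotype 1-infected patients at 500 mg or 1000 mg for 5 days, plus a morning dose on day 6, in hydroxypropyl-β-cyclodextrin vehicle. Read-out was the median maximum decrease in plasma HCV RNA from baseline (log10), using patients with HCV RNA data available up to Day 6.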

Hepatitis C virus [9] = assay: Antiviral activity against Hepatitis C virus harboring […] A156V mutant infected in human HuH7 by luciferase reporter gene assay; type: functional, organism-based; conditions: Hepacivirus hominis; Huh-7
Homo sapiens [10] = assay: Toxicity in human assessed as effect on food consumption at 300 to 1250 mg, po bid for 5 days followed by morning dose on day 6; type: organism-based; conditions: in vivo, 120 h; outline: as §2
[11] = Binding affinity to Hepatitis C virus genotype 4a NS5B by surface plasmon resonance analysis; set-up: species or system Hepatitis C virus subtype 4a
Outline: (§4)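 Surface plasmon resonance binding to NS5B polymerase of the stated genotype; association and dissociation rate constants measured, from which Kd and residence half-life were derived; median Kd reported.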

Hepatitis C virus [12] = assay: Antiviral activity against Hepatitis C virus harboring NS5B C316Y mutant infected in human HuH7 by luciferase reporter gene assay; type: functional, organism-based; conditions: Hepacivirus hominis; Huh-7
[13] = Binding affinity to Hepatitis C virus genotype 5a NS5B by surface plasmon resonance analysis; set-up: species or system Hepatitis C virus subtype 5a; outline: as §4
Hepatitis C virus [14] = assay: Antiviral activity against Hepatitis C virus genotype 3a infected in human HuH7 by transient replicon assay; type: functional, organism-based, Hepacivirus hominis; conditions: Huh-7; outline: as §1
Homo sapiens [15] = assay: Toxicity in HCV genotype 1-infected patient assessed as gastrointestinal side-effects at 500 to 1000 mg, po bid for 5 days followed by morning dose on day 6; type: organism-based; conditions: in vivo, 120 h
Outline: (§5)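 HCV genotype 1-infected patients given oral b.i.d. doses of 500 or 1000 mg for 5 days plus a morning dose on day 6, in hydroxypropyl-β-cyclodextrin vehicle; adverse events with grading, laboratory parameters, vital signs, food consumption, appetite and ECG monitored.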

Hepatitis C virus [16] = assay: Antiviral activity against Hepatitis C virus genotype 4a infected in human HuH7 by transient replicon assay; type: functional, organism-based, Hepacivirus hominis; conditions: Huh-7; outline: as §1
Homo sapiens [17] = assay: Toxicity in HCV genotype 1-infected patient assessed as effect on vital signs at 500 to 1000 mg, po bid for 5 days followed by morning dose on day 6; type: organism-based; conditions: in vivo, 120 h; outline: as §5
[18] = Toxicity in rat after 5 days; type: organism-based; conditions: in vivo
Hepatitis C virus [19] = assay: Antiviral activity against Hepatitis C virus harboring NS5B S96T mutant infected in human HuH7 by luciferase reporter gene assay; type: functional, organism-based; conditions: Hepacivirus hominis; Huh-7
Hepatitis C virus [20] = assay: Antiviral activity against Hepatitis C virus genotype 1b infected in human HuH7 assessed as rebound of replicon RNA at 3.75 uM preincubated for 2 weeks followed by 3 week rebound phase by RT-PCR analysis; type: functional, organism-based; conditions: Hepacivirus hominis, Huh-7
Outline: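 Clearance-and-rebound test in Huh7-Luc genotype 1b replicon cells. Cells were incubated with inhibitor (3.75 μM alone) for 14 days, then held for a 3-week rebound phase without inhibitor. Replicon RNA was followed for clearance and rebound.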

[21] = Binding affinity to Hepatitis C virus genotype 3a NS5B by surface plasmon resonance analysis; set-up: species or system Hepatitis C virus subtype 3a; outline: as §4
Hepatitis C virus [22] = assay: Antiviral activity against Hepatitis C virus harboring NS5B S282T mutant infected in human HuH7 by luciferase reporter gene assay; type: functional, organism-based; conditions: Hepacivirus hominis; Huh-7
[23] = Binding affinity to Hepatitis C virus genotype 6a NS5B by surface plasmon resonance analysis; set-up: species or system Hepatitis C virus subtype 6a; outline: as §4
Homo sapiens [24] = assay: Toxicity in HCV genotype 1-infected patient assessed as grade-4 adverse events at 500 to 1000 mg, po bid for 5 days followed by morning dose on day 6; type: organism-based; conditions: in vivo, 120 h; outline: as §5
Hepatitis C virus [25] = assay: Antiviral activity against Hepatitis C virus genotype 1a infected in human HuH7-SG cells after 3 days by RT-PCR analysis; type: functional, organism-based, Hepacivirus hominis; conditions: subtype 1a, Huh-7, 72 h
Hepatitis C virus [26] = assay: Antiviral activity against Hepatitis C virus genotype 1a infected in human assessed as log10 reduction in HCV RNA level at 500 mg, po bid for 5 days followed by morning dose on day 6 relative to control; type: functional, Hepacivirus hominis, subtype 1a; outline: as §3
Hepatitis C virus [27] = assay: Antiviral activity against Hepatitis C virus harboring […] D168V mutant infected in human HuH7 by luciferase reporter gene assay; type: functional, organism-based; conditions: Hepacivirus hominis; Huh-7
[28] = Binding affinity to Hepatitis C virus genotype 1b NS5B by surface plasmon resonance analysis; set-up: species or system Hepatitis C virus subtype 1b; outline: as §4
Hepatitis C virus [29] = assay: Antiviral activity against Hepatitis C virus genotype 1b infected in human HuH7 cells after 72 hrs by luciferase reporter gene assay in presence of 40% human plasma relative to control; type: functional, Hepacivirus hominis, Huh-7
Hepatitis C virus [30] = assay: Antiviral activity against Hepatitis C virus genotype 1a infected in human assessed as log10 reduction in HCV RNA level at 1000 mg, po bid for 5 days followed by morning dose on day 6 relative to control; type: functional, Hepacivirus hominis, subtype 1a; outline: as §3
Hepatitis C virus [31] = assay: Antiviral activity against Hepatitis C virus genotype 1b infected in human HuH7 assessed as suppression of formation of resistant colonies at 1.5 uM preincubated for 2 weeks followed by 3 week rebound phase by RT-PCR analysis; type: functional, organism-based; conditions: Hepacivirus hominis, Huh-7
Outline: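 Huh7-Luc genotype 1b replicon cells were incubated for 14 days with the NNI alone (up to 3.75 μM), with TMC435 alone, or with both. A 3-week rebound phase without inhibitor followed, tracking replicon RNA clearance. A parallel colony formation run exposed the cells for 2−3 weeks and scored resistant colonies.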

Homo sapiens [32] = assay: Toxicity in human assessed as effect on laboratory parameters at 300 to 1250 mg, po bid for 5 days followed by morning dose on day 6; type: organism-based; conditions: in vivo, 120 h; outline: as §2
[33] = Cytotoxicity against HEK293T cells after 3 days by resazurin-based fluorescence analysis; type: cell-based, HEK-293T; conditions: human

## COc1ccc2c(c1)C=C1Cn3c-2c(C2CCCCC2)c2ccc(cc23)C(=O)NS(=O)(=O)N(C)CCOCCN(C)C1=O [TMC-647055]
[1]
  CC50 at 72 h: > 50 µM
Hepatitis C virus [2]
  EC50: > 28 µM
Homo sapiens [3]
  Drug metabolism: Active
Hepatitis C virus [4]
  Activity: Active
[5]
  CC50 at 72 h: > 50 µM
Plasma
  Fu: 0.3%
Hepatitis C virus [6]
  Activity: Active
Hepatitis C virus [7]
  fold change (FC): 371
Hepatitis C virus [8]
  FC: 3.3
Hepatitis C virus [9]
  Activity: Active
Homo sapiens [10]
  Activity: Non-toxic
[11]
  Kd: 0.002 µM
Hepatitis C virus [12]
  Activity: Active
[13]
  Kd: 0.021 µM
Hepatitis C virus [14]
  EC50: 0.088 µM
Homo sapiens [15]
  Activity: Toxic
Hepatitis C virus [16]
  EC50: 0.097 µM
Homo sapiens [17]
  Activity: Non-toxic
[18]
  NOAEL at 120 h: ≤ 1000 mg/kg/day
Hepatitis C virus [19]
  Activity: Active
Hepatitis C virus [20]
  Activity: inactive
[21]
  Kd: 0.0061 µM
Hepatitis C virus [22]
  Activity: Active
[23]
  Kd: 0.03 µM
Homo sapiens [24]
  Activity: Non-toxic
Hepatitis C virus [25]
  EC50: 0.166 µM
Hepatitis C virus [26]
  FC: 1.4
Hepatitis C virus [27]
  Activity: Active
[28]
  Kd: 0.0039 µM
Hepatitis C virus [29]
  fold change (FC): 9
Hepatitis C virus [30]
  FC: 2.4
Hepatitis C virus [31]
  Activity: Active
Homo sapiens [32]
  Activity: Non-toxic
[33]
  CC50 at 72 h: > 50 µM

— ChEMBL document CHEMBL3124872, “Discovery and early development of TMC647055, a non-nucleoside inhibitor of the hepatitis C virus NS5B polymerase” (J Med Chem, 2014)
